Laboratory results reported in ChEMBL document CHEMBL1125427, “Synthesis of 3-(2-pyridylethyl)benzoxazolinone derivatives: potent analgesic and antiinflammatory compounds inhibiting prostaglandin E2” (1992).

Columns and labels:
Assay type in all cases: functional
Mus musculus [1] = assay: The compound was evaluated for inhibition of edema induced by histamine at 10 mg/mL
In short: (§1)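 Female albino mice (22 ± 2 g, local breed), six per group, housed in eights with free food and water, acclimatised at least 2 days. Compound given orally at 100 mg/kg; 60 min later 0.01 mL of the phlogistic agent (histamine or serotonin) injected subcutaneously into the right hind paw plantar surface. Paw edema measured with a dial thickness gauge; effect expressed as percent inhibition.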

Mus musculus [2] = assay: The compound was evaluated for inhibition of edema induced by serotonin at 250 ug/mL; in short: as §1
Mus musculus [3] = species: Mus musculus; assay: Analgesic activity in mice; design: concentration or dose not given beside the values
In short: (§2)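 Female albino mice (22 ± 2 g, local breed), groups of eight, dosed orally at 100 mg/kg as a suspension in 5% gum arabic syrup. After 1 h, 3% acetic acid was given ip at 300 mg/kg. Stretches were counted over 10 min, starting 5 min after injection. Percent activity = |n − n'|/n × 100 against syrup-only controls (n = 6).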

Mus musculus [4] = assay: Gastric ulcerogenic activity at a dose of 100 mg/kg
In short: (§3)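 Mice fasted 24 h with water available. Compound in methyl cellulose vehicle given by oral gavage at 0.5 mL/100 g body weight. Animals were killed after 4 h and stomachs examined for lesions under a dissecting microscope. Read-out: ulcer incidence per group of 8 and lesion length (mm/mouse ± SE).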

Mus musculus [5] = assay: Gastric ulcerogenic activity at a dose of 300 mg/kg; in short: as §3
Mus musculus [6] = assay: Gastric ulcerogenic activity at a dose of 60 mg/kg; in short: as §3
Mus musculus [7] = assay: Intestinal ulcerogenic activity at a dose of 100 mg/kg
In short: (§4)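 Fed animals were gavaged with compound on 3 consecutive days and killed 24 h after the last dose. Intestines were examined for ulcers. Read-out: ulcer incidence per group of 8 and lesion length (mm/mouse ± SE).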

Mus musculus [8] = assay: The compound was evaluated for inhibition of edema induced by PGE at […]
In short: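 Mice, six per group, dosed orally at 100 mg/kg. After 60 min, PGE2 (20 μg/0.01 mL) was injected subcutaneously into the right hind paw plantar surface. Edema was measured with a dial thickness gauge and the effect expressed as percent inhibition.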

Mus musculus [9] = assay: The compound was evaluated for inhibition of edema induced by arachidonic acid at 1 mg/mL
In short: (§5)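 Mice, six per group, dosed orally at 100 mg/kg. After 60 min, 0.01 mL of phlogistic agent (arachidonic acid or bradykinin) was injected subcutaneously into the right hind paw plantar surface. Edema was measured by dial thickness gauge and the effect expressed as percent inhibition.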

Mus musculus [10] = assay: Intestinal ulcerogenic activity at a dose of 60 mg/kg; in short: as §4
Mus musculus [11] = assay: Antiinflammatory activity against CPE in mice following peroral administration of 60 mg/kg; conditions: route oral
In short: (§6)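 Female albino mice (22 ± 2 g), six per group, dosed orally. After 60 min, 0.01 mL of 2% carrageenan was injected subcutaneously into the right hind paw plantar surface. Edema was read with a dial thickness gauge 3 h later. ED50 was given in mg/kg po with 95% confidence limits.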

Mus musculus [12] = assay: Intestinal ulcerogenic activity at a dose of 300 mg/kg; in short: as §4
Mus musculus [13] = assay: Gastric ulcerogenic activity at a dose of 60 mg/kg: 8 mice were considered for the test; in short: as §3
Mus musculus [14] = assay: Intestinal ulcerogenic activity at a dose of 100 mg/kg: 8 mice were considered for the test; in short: as §4
Mus musculus [15] = assay: Intestinal ulcerogenic activity at a dose of 300 mg/kg: 8 mice were considered for the test; in short: as §4
Mus musculus [16] = assay: Intestinal ulcerogenic activity at a dose of 60 mg/kg:group of 8 mouse considered for the test; in short: as §4
Mus musculus [17] = assay: Gastric ulcerogenic activity at a dose of 300 mg/kg: 8 mice were considered for the test; in short: as §3
Mus musculus [18] = assay: Gastric ulcerogenic activity at a dose of 100 mg/kg: 8 mice were considered for the test; in short: as §3
Mus musculus [19] = assay: The compound was evaluated for inhibition of edema induced by bradykinin at 100 ug/mL; in short: as §5
Mus musculus [20] = assay: Inhibitory activity against carrageenan induced paw edema in mice; design: concentration or dose not given beside the values
Mus musculus [21] = assay: Intestinal ulcerogenic activity at a dose of 60 mg/kg: 8 mice were considered for the test; in short: as §4
Mus musculus [22] = assay: Gastric ulcerogenic activity at a dose of 30 mg/kg; in short: as §3
Mus musculus [23] = assay: Antiinflammatory activity against CPE in mice following peroral administration of 30 mg/kg; conditions: route oral; in short: as §6
Mus musculus [24] = assay: Intestinal ulcerogenic activity at a dose of 30 mg/kg; in short: as §4
Mus musculus [25] = assay: Intestinal ulcerogenic activity at a dose of 100 mg/kg: group of 8 mice were considered for the test; in short: as §4
Mus musculus [26] = assay: Intestinal ulcerogenic activity at a dose of 300 mg/kg: group of 8 mice were considered for the test; in short: as §4
Mus musculus [27] = assay: Intestinal ulcerogenic activity at a dose of 30 mg/kg: group of 8 mice were considered for the test; in short: as §4
Mus musculus [28] = assay: Gastric ulcerogenic activity at a dose of 30 mg/kg:group of 8 mouse considered for the test; in short: as §3
Mus musculus [29] = assay: Gastric ulcerogenic activity at a dose of 300 mg/kg:group of 8 mouse considered for the test; in short: as §3
Mus musculus [30] = assay: Gastric ulcerogenic activity at a dose of 100 mg/kg:group of 8 mouse considered for the test; in short: as §3
Mus musculus [31] = assay: Gastric ulcerogenic activity at a dose of 20 mg/kg; in short: as §3
Mus musculus [32] = assay: Gastric ulcerogenic activity at a dose of 50 mg/kg; in short: as §3
Mus musculus [33] = assay: Intestinal ulcerogenic activity at a dose of 20 mg/kg; in short: as §4
Mus musculus [34] = assay: Antiinflammatory activity against CPE in mice following peroral administration of 20 mg/kg; conditions: route oral; in short: as §6
Mus musculus [35] = assay: Intestinal ulcerogenic activity at a dose of 50 mg/kg; in short: as §4
Mus musculus [36] = assay: Gastric ulcerogenic activity at a dose of 50 mg/kg: 8 mice were considered for the test; in short: as §3
Mus musculus [37] = assay: Intestinal ulcerogenic activity at a dose of 20 mg/kg: 8 mice were considered for the test; in short: as §4
Mus musculus [38] = assay: Intestinal ulcerogenic activity at a dose of 50 mg/kg: 8 mice were considered for the test; in short: as §4
Mus musculus [39] = assay: Gastric ulcerogenic activity at a dose of 20 mg/kg: 8 mice were considered for the test; in short: as §3
Mus musculus [40] = species: Mus musculus; assay: Analgesic activity in mice.; in short: as §2
Mus musculus [41] = assay: The compound was evaluated for inhibition of edema induced by serotonin at 250 micro g/mL; in short: as §1
Mus musculus [42] = assay: Gastric ulcerogenic activity at a dose of 10 mg/kg; in short: as §3
Mus musculus [43] = assay: The compound was evaluated for inhibition of edema induced by bradykinin at 100 micro g/mL; in short: as §5
Mus musculus [44] = assay: Inhibitory activity against carrageenan induced mouse paw edema in mice.
Mus musculus [45] = assay: Antiinflammatory activity against CPE in mice following peroral administration of 10 mg/kg; conditions: route oral; in short: as §6
Mus musculus [46] = assay: Intestinal ulcerogenic activity at a dose of 10 mg/kg; 8 mice were considered for the test; in short: as §4
Mus musculus [47] = assay: Gastric ulcerogenic activity at a dose of 10 mg/kg: 8 mice were considered for the test; in short: as §3
Mus musculus [48] = assay: Intestinal ulcerogenic activity at a dose of 10 mg/kg; in short: as §4

SMILES	Inhibition (Mus musculus [1]) [%]	Inhibition (Mus musculus [2]) [%]	Analgesic activity (Mus musculus [3]) [%]	Lesion length (Mus musculus [7]) [mm mice-1]	Inhibition (Mus musculus [8]) [%]	Inhibition (Mus musculus [9]) [%]	Inhibition (Mus musculus [19]) [%]	Inhibition (Mus musculus [20]) [%]	further results
O=c1oc2ccc(Cl)cc2n1CCc1ccccn1	9	10.5	96.96	0	64.8	42	7	62.3	Lesion length (Mus musculus [4]): 0.2 mm mice-1; Lesion length (Mus musculus [5]): 0.9 mm mice-1; Lesion length (Mus musculus [6]): 0 mm mice-1; Lesion length (Mus musculus [10]): 0 mm mice-1; ED50 (Mus musculus [11]): 63 mg/kg; Lesion length (Mus musculus [12]): 0.1 mm mice-1; Ulcer incidence (Mus musculus [13]): 0 number/group; Ulcer incidence (Mus musculus [14]): 0 number/group; Ulcer incidence (Mus musculus [15]): 1 number/group; Ulcer incidence (Mus musculus [16]): 0 number/group; Ulcer incidence (Mus musculus [17]): 4 number/group; Ulcer incidence (Mus musculus [18]): 1 number/group
O=c1oc2ccccc2n1CCc1ccncc1	7.6	9.4	96.06	0	62.2	38.9	6.4	59.1	Lesion length (Mus musculus [4]): 0 mm mice-1; Lesion length (Mus musculus [5]): 0.9 mm mice-1; Lesion length (Mus musculus [6]): 0 mm mice-1; Lesion length (Mus musculus [10]): 0 mm mice-1; ED50 (Mus musculus [11]): 57 mg/kg; Lesion length (Mus musculus [12]): 0.1 mm mice-1; Ulcer incidence (Mus musculus [13]): 0 number/group; Ulcer incidence (Mus musculus [14]): 0 number/group; Ulcer incidence (Mus musculus [15]): 2 number/group; Ulcer incidence (Mus musculus [21]): 0 number/group; Ulcer incidence (Mus musculus [17]): 5 number/group; Ulcer incidence (Mus musculus [18]): 0 number/group
COc1ccc(C(=O)c2ccc3c(c2)oc(=O)n3CCc2ccccn2)cc1	5.4	9.9	80.34	–	–	40	13	30.8	–
O=C(c1ccc2c(c1)oc(=O)n2CCc1ccccn1)c1ccccc1Cl	5	18.2	91.74	0	53	46	6.4	37.1	Lesion length (Mus musculus [4]): 0 mm mice-1; Lesion length (Mus musculus [22]): 0 mm mice-1; Lesion length (Mus musculus [5]): 0.4 mm mice-1; ED50 (Mus musculus [23]): 25.5 mg/kg; Lesion length (Mus musculus [12]): 0.2 mm mice-1; Lesion length (Mus musculus [24]): 0 mm mice-1; Ulcer incidence (Mus musculus [25]): 0 number/group; Ulcer incidence (Mus musculus [26]): 0 number/group; Ulcer incidence (Mus musculus [27]): 0 number/group; Ulcer incidence (Mus musculus [28]): 0 number/group; Ulcer incidence (Mus musculus [29]): 2 number/group; Ulcer incidence (Mus musculus [30]): 0 number/group
O=c1oc2ccccc2n1CCc1ccccn1	5.5	10.2	92.17	0	56.2	41.3	6	55.2	Lesion length (Mus musculus [5]): 0.7 mm mice-1; Lesion length (Mus musculus [6]): 0 mm mice-1; Lesion length (Mus musculus [10]): 0 mm mice-1; ED50 (Mus musculus [11]): 55 mg/kg; Lesion length (Mus musculus [12]): 0.07 mm mice-1; Ulcer incidence (Mus musculus [13]): 0 number/group; Ulcer incidence (Mus musculus [14]): 0 number/group; Ulcer incidence (Mus musculus [15]): 0 number/group; Ulcer incidence (Mus musculus [21]): 0 number/group; Ulcer incidence (Mus musculus [17]): 4 number/group; Ulcer incidence (Mus musculus [18]): 1 number/group
O=c1oc2ccc(Cl)cc2n1CCc1ccncc1	11	13.1	100	0.15	68	51.2	9	68.5	Lesion length (Mus musculus [4]): 0.4 mm mice-1; Lesion length (Mus musculus [31]): 0 mm mice-1; Lesion length (Mus musculus [32]): 0 mm mice-1; Lesion length (Mus musculus [33]): 0 mm mice-1; ED50 (Mus musculus [34]): 18.2 mg/kg; Lesion length (Mus musculus [35]): 0 mm mice-1; Ulcer incidence (Mus musculus [36]): 0 number/group; Ulcer incidence (Mus musculus [14]): 0 number/group; Ulcer incidence (Mus musculus [37]): 0 number/group; Ulcer incidence (Mus musculus [38]): 0 number/group; Ulcer incidence (Mus musculus [18]): 1 number/group; Ulcer incidence (Mus musculus [39]): 0 number/group
CC(=O)c1ccc2c(c1)oc(=O)n2CCc1ccncc1	–	–	38.46	–	–	–	–	10.3	–
CC(=O)c1ccc2c(c1)oc(=O)n2CCc1ccccn1	–	–	48.74	–	–	–	–	5.6	–
O=C(c1ccccc1Cl)c1cc2oc(=O)n(CCc3ccccn3)c2cc1Cl	10	9	72.67	–	–	37	7.6	19.7	–
O=C(c1ccccc1)c1ccc2c(c1)oc(=O)n2CCc1ccccn1	6	9.8	79.49	–	–	32	11	37.1	–
O=C(c1ccc2c(c1)oc(=O)n2CCc1ccncc1)c1ccccc1Cl	7.4	10	84.35	–	–	39	7	38.6	–
O=C(c1ccccc1)c1ccc2c(c1)oc(=O)n2CCc1ccncc1	8.5	14.1	85.47	–	–	36.5	10	46.5	–
COc1ccc(C(=O)c2ccc3c(c2)oc(=O)n3CCc2ccncc2)cc1	8	15	75.21	–	–	32	10	25.9	–
CC(=O)Oc1ccccc1C(=O)O [ASPIRIN]	–	–	–	–	–	–	–	–	Analgesic activity (Mus musculus [40]): 58.26%
COc1ccc2c(c1)c(CC(=O)O)c(C)n2C(=O)c1ccc(Cl)cc1 [INDOMETHACIN]	14.7	–	–	–	–	37	–	–	Inhibition (Mus musculus [41]): 10.3%; Lesion length (Mus musculus [42]): 0.6 mm mice-1; Inhibition (Mus musculus [43]): 13.4%; Inhibition (Mus musculus [44]): 21.1%; ED50 (Mus musculus [45]): 7.5 mg/kg; Ulcer incidence (Mus musculus [46]): 8 number/group; Ulcer incidence (Mus musculus [47]): 7 number/group; Lesion length (Mus musculus [48]): 0.4 mm mice-1
